Measurements as given in PMC6694902 (Journal of Taibah University Medical Sciences, 2017).
Values after ≈ are worked out from the molar mass of the structure shown. Values joined by “and” are separate entries in the source; they are usually repeats but may differ in a detail not shown here. Equal values may be shown once.

Experiments:
[1] = DPPH radical scavenging assay; format: biochemical; settings: mean ± S.D., n = 3; for IC50 (DPPH radical scavenging): graphically determined
Method in brief: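 DPPH scavenging, a modified method, was read as absorbance at 517 nm for test compounds at several concentrations. BHT served as standard, and DPPH in methanol served as control. Percent inhibition was calculated from control and sample absorbances, and IC50 was obtained graphically. Data were analysed by one-way ANOVA with Dunnett's post hoc test.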

[2] = test system: Candida albicans (MTCC 3017); test: Minimum inhibitory concentration; format: cell-based; settings: for MIC: Candida albicans, MTCC3017, read-out: Minimum inhibitory concentration (MIC), C. albicans; for Minimum inhibitory concentration (MIC), C. albicans: 31.25–500 µg/mL tested, 37 °C, 18–24 h
Method in brief: (§1)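 MIC was determined in agar wells on Sabouraud dextrose agar seeded with the fungal strain (McFarland 0.5, 1.5 × 10^6 CFU/mL). DMF stocks at 1 mg/mL were diluted two-fold to five levels (31.25–500 µg/mL) and loaded into wells, with fluconazole as reference. After 18–24 h at 37 °C, the lowest inhibitory concentration was taken as the MIC.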

Cryptococcus neoformans [3] = test: Agar well diffusion, zone of inhibition; format: cell-based; settings: mean ± S.D., n = 6
Method in brief: (§2)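 Agar well diffusion on Sabouraud dextrose agar. C. albicans MTCC 3017 came from IMTECH; C. neoformans was an Utkal University strain. Plates were seeded with 1.5 × 10^6 CFU/mL suspensions (McFarland 0.5). Test compounds were dissolved in DMF (1 mg/mL stock) and loaded into wells, with fluconazole as reference. Incubation was 37 °C for 18–24 h, and zones were measured.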

[4] = test system: Klebsiella pneumoniae (MTCC 109); test: Agar well diffusion, zone of inhibition; format: cell-based; settings: mean ± S.D., n = 6
Method in brief: (§3)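 Agar well diffusion on nutrient agar. K. pneumoniae MTCC 109 came from IMTECH; S. aureus (res) was an Utkal University isolate. Plates were seeded with 1.5 × 10^6 CFU/mL suspensions (McFarland 0.5). Test compounds were dissolved in DMF (1 mg/mL stock) and placed in wells, with amoxicillin and ampicillin as references. Plates were kept at 37 °C for 18–24 h, then zones were read.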

[5] = test system: Candida albicans (MTCC 3017); test: Agar well diffusion, zone of inhibition; format: cell-based; settings: mean ± S.D., n = 6
Method in brief: as §2

Escherichia coli (res) [6] = test: Agar well diffusion, zone of inhibition; format: cell-based; settings: mean ± S.D., n = 6; resistant to norfloxacin, ofloxacin, ampicillin, cefixime, nitrofurantoin
Method in brief: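 Clinical isolate from a faecal sample (Bhubaneswar hospital). Nutrient agar plates were seeded with a 1.5 × 10^6 CFU/mL suspension matched to McFarland 0.5. Test compound was loaded into the agar wells from a DMF stock (1 mg/mL). Plates were incubated at 37 °C for 18–24 h and the inhibition zone was read. Amoxicillin and ampicillin were the reference antibiotics.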

[7] = test system: Staphylococcus aureus (res); test: Agar well diffusion, zone of inhibition; format: cell-based; settings: mean ± S.D., n = 6; resistant to norfloxacin, ofloxacin, ampicillin, cefotaxime
Method in brief: as §3

[8] = test system: Staphylococcus aureus (res); test: Minimum inhibitory concentration; format: cell-based; settings: for MIC: Staphylococcus aureus, read-out: Minimum inhibitory concentration (MIC), S. aureus (res), 31.25–500 µg/mL tested, 37 °C, 18–24 h; for Minimum inhibitory concentration (MIC), S. aureus (res): 31.25–500 µg/mL tested, 37 °C, 18–24 h
Method in brief: (§4)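 MIC was determined in nutrient agar wells seeded with bacteria (McFarland 0.5, 1.5 × 10^6 CFU/mL). E. coli (res) and S. aureus (res) were clinical isolates; K. pneumoniae was MTCC 109. DMF stocks at 1 mg/mL were diluted two-fold to five levels (31.25–500 µg/mL) in wells, with amoxicillin and ampicillin as references. Plates were incubated at 37 °C for 18–24 h.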

Cryptococcus neoformans [9] = test: Minimum inhibitory concentration; format: cell-based; settings: for MIC: Cryptococcus neoformans, read-out: Minimum inhibitory concentration (MIC), C. neoformans; for Minimum inhibitory concentration (MIC), C. neoformans: 31.25–500 µg/mL tested, 37 °C, 18–24 h
Method in brief: as §1

Escherichia coli (res) [10] = test: Minimum inhibitory concentration; format: cell-based; settings: for MIC: Escherichia coli, read-out: Minimum inhibitory concentration (MIC), E. coli (res), 31.25–500 µg/mL tested, 37 °C, 18–24 h; for Minimum inhibitory concentration (MIC), E. coli (res): 31.25–500 µg/mL tested, 37 °C, 18–24 h
Method in brief: as §4

[11] = test system: Klebsiella pneumoniae (MTCC 109); test: Minimum inhibitory concentration; format: cell-based; settings: for Minimum inhibitory concentration (MIC), K. pneumoniae: 31.25–500 µg/mL tested, 37 °C, 18–24 h
Method in brief: as §4

SMILES | % Inhibition (DPPH) ([1]; Conc. 10 μg/mL) [%] | % Inhibition (DPPH) ([1]; Conc. 30 μg/mL) [%] | % Inhibition (DPPH) ([1]; Conc. 50 μg/mL) [%] | % Inhibition (DPPH) ([1]; Conc. 70 μg/mL) [%] | IC50 (DPPH radical scavenging) [1] [µg/mL] | MIC [2] [µg/mL] | zone of inhibition, C. neoformans (Cryptococcus neoformans [3]) [mm] | zone of inhibition, K. pneumoniae [4] | zone of inhibition, C. albicans [5] [mm] | zone of inhibition, E. coli (res) (Escherichia coli (res) [6]) | zone of inhibition, S. aureus (res) [7] | MIC [8] [µg/mL] | MIC (Cryptococcus neoformans [9]) [µg/mL] | MIC (Escherichia coli (res) [10]) [µg/mL] | MIC ([11]; Klebsiella pneumoniae, MTCC109, read-out: Minimum inhibitory concentration (MIC), K. pneumoniae, 31.25–500 µg/mL tested, 37 °C, 18–24 h) [µg/mL] | Minimum inhibitory concentration (MIC), C. albicans [2] [µg/mL] | Minimum inhibitory concentration (MIC), E. coli (res) (Escherichia coli (res) [10]) [µg/mL] | Minimum inhibitory concentration (MIC), K. pneumoniae [11] [µg/mL] | Minimum inhibitory concentration (MIC), S. aureus (res) [8] [µg/mL] | Minimum inhibitory concentration (MIC), C. neoformans (Cryptococcus neoformans [9]) [µg/mL]
Cc1cc(N=Nc2ccc(O)c(C=Nc3nc(-c4ccccc4)cs3)c2)ccc1Br [5a(Lig), 4-[(4-bromo-3-methylphenyl)diazenyl)-2-[(4-phenylthiazol-2-ylimino)methyl]phenol] | 27.99 ± 0.04 | 39.34 ± 0.02 | 49.09 ± 0.07 | 63.9 ± 0.05 | 56 ± 0.78 (≈ 117 µM) | 250 (≈ 524 µM) | 13.33 ± 1.37 | 12.67 ± 2.25 mm | 12.17 ± 2.23 | 13.67 ± 2.34 mm | 15.83 ± 2.79^∗ mm | 31.2 (≈ 65.5 µM) | 250 (≈ 524 µM) |  |  |  |  |  |  | 
Cc1cc(N=Nc2ccc(O)c(C=Nc3nc(-c4ccc(Cl)cc4)cs3)c2)ccc1Br [5b(Lig), 4-[(4-bromo-3-methylphenyl)diazenyl]-2-[(4-(4-chlorophenyl)thiazol-2-ylimino)methyl]phenol] | 19.26 ± 0.04 | 38.53 ± 0.09 | 48.33 ± 0.07 | 79.89 ± 0.06 | 52 ± 1.13 (≈ 102 µM) | 250 (≈ 488 µM) | 12.33 ± 1.75 | 13.5 ± 2.43 mm | 12 ± 1.27 | 15.33 ± 2.07 mm | 11.5 ± 1.87 mm |  | 250 (≈ 488 µM) | 31.2 (≈ 61.1 µM) |  |  |  |  |  | 
Cc1cc(C(C)(C)C)c(O)c(C(C)(C)C)c1 [BHT, butylated hydroxy toluene, reference compound] | 32.32 ± 0.01 | 49.54 ± 0.01 | 59.99 ± 0.10 | 87.74 ± 0.06 | 31 ± 0.70 (≈ 141 µM) |  |  |  |  |  |  |  |  |  |  |  |  |  |  | 
Cc1cc(N=Nc2ccc(O)c(C=O)c2)ccc1Br [Compound 4e, 5-[(4-Bromo-3-methylphenyl)diazenyl]-2-hydroxybenzaldehyde] | 17.96 ± 0.03 | 29.54 ± 0.05 | 33.64 ± 0.09 | 56.39 ± 0.08 | 72 ± 1.4 (≈ 226 µM) | 500 (≈ 1570 µM) | 12.5 ± 1.52 | 15.17 ± 2.14 mm | 10.17 ± 1.84 | 15.83 ± 1.47^∗ mm | 16.17 ± 2.04^∗ mm | 31.2 (≈ 97.9 µM) | 250 (≈ 783 µM) | 31.2 (≈ 97.9 µM) | 31.2 (≈ 97.9 µM) |  |  |  |  | 
Cc1cc(N=Nc2ccc([O][Cu][O]c3ccc(N=Nc4ccc(Br)c(C)c4)cc3C=Nc3nc(-c4ccccc4)cs3)c(C=Nc3nc(-c4ccccc4)cs3)c2)ccc1Br [Compound 6b, Bis[{4-((4-bromo-3-methylphenyl)diazenyl)-2-((4-phenylthiazol-2-ylimino)methyl)phenoxy}] copper,] | 28.43 ± 0.07 | 41.83 ± 0.02 | 51.41 ± 0.05 | 79.97 ± 0.06 | 48 ± 0.89 |  | 12.67 ± 1.51 | 16 ± 2.37^∗ mm | 13.33 ± 2.34 | 15.83 ± 1.84^∗ mm | 18.33 ± 1.75^∗ mm |  |  |  |  | 125 | 31.25 | 31.25 | 31.25 | 250
Cc1cc(N=Nc2ccc([O][Ni][O]c3ccc(N=Nc4ccc(Br)c(C)c4)cc3C=Nc3nc(-c4ccccc4)cs3)c(C=Nc3nc(-c4ccccc4)cs3)c2)ccc1Br [Compound 6c, Bis[{4-((4-bromo-3-methylphenyl)diazenyl)-2-((4-phenylthiazol-2-ylimino)methyl)phenoxy}] nickel] | 25.43 ± 0.08 | 39.65 ± 0.09 | 61.41 ± 0.04 | 83.11 ± 0.04 | 40 ± 0.59 |  | 15.83 ± 1.84 | 14.67 ± 3.14 mm | 11.33 ± 1.51 |  | 14.83 ± 1.84 mm |  |  |  |  | 250 |  | 62.5 | 62.5 | 31.25
Cc1cc(N=Nc2ccc([O][Co][O]c3ccc(N=Nc4ccc(Br)c(C)c4)cc3C=Nc3nc(-c4ccc(Cl)cc4)cs3)c(C=Nc3nc(-c4ccc(Cl)cc4)cs3)c2)ccc1Br [Compound 6d, Bis[4-{(4-bromo-3-methylphenyl)diazenyl}-2-{(4-(4-chlorophenyl)thiazol-2-ylimino)methyl}phenoxy]cobalt] | 36.53 ± 0.02 | 43.03 ± 0.04 | 61.97 ± 0.08 | 73.78 ± 0.07 | 38 ± 1.4 |  | 12.17 ± 2.71 | 16.17 ± 2.99 mm and 16.17 ± 2.99^∗ mm | 12.67 ± 2.34 | 15.5 ± 3.21 mm and 15.5 ± 3.21^∗ mm | 16.83 ± 2.71 mm and 16.83 ± 2.71^∗ mm |  |  |  |  | 250 | 31.25 | 31.25 | 31.25 | 250
Cc1cc(N=Nc2ccc([O][Ni][O]c3ccc(N=Nc4ccc(Br)c(C)c4)cc3C=Nc3nc(-c4ccc(Cl)cc4)cs3)c(C=Nc3nc(-c4ccc(Cl)cc4)cs3)c2)ccc1Br [Compound 6f, bis[4-{(4-bromo-3-methylphenyl)diazenyl}-2-{(4-(4-chlorophenyl)thiazol-2-ylimino)methyl}phenoxy] nickel] | 39.73 ± 0.02 | 53.38 ± 0.03 | 63.38 ± 0.01 | 79.53 ± 0.02 |  |  | 10.33 ± 1.75 | 16.67 ± 1.37^∗ mm | 12.5 ± 1.52 |  | 15.17 ± 1.94 mm |  |  |  |  | 125 |  | 31.25 | 31.25 | 250
